Results of several laboratories.

Structure (SMILES)	target or system	test	system	conditions	quantity	value
CC(C)n1c(C2CCNCC2)nc2c([N+](=O)[O-])c(Br)c(Br)cc21	–	–	human, plasma	oral, 100 mg, patients	Cmax	73.2 ng/mL
O=C(Nc1ccc(-c2cn(Cc3ccc(Cl)cc3)nn2)cc1)Nc1ccccc1Br	L02	cell growth or viability, CCK-8	–	50 µM, 72 h	viability	113%
COc1ccc(-c2c(Nc3ccccn3)[nH]c3c(C4=CCCCC4)c(-c4ccccc4)nn3c2=O)cc1	–	–	human, plasma	oral, 150 mg once daily, multiple doses, patients	Cmax	4960 ng/mL
O=C(Nc1ccc(Cl)cc1)Nc1cccc(-c2cn(Cc3cccc(Cl)c3)nn2)c1	L02	cell growth or viability, CCK-8	–	50 µM, 72 h	viability	71.8%
COc1ccc2c(c1)CN(C(=O)CCN1CCC(Cc3ccccc3)CC1)CC[S@@+]2[O-]	–	–	male human, plasma	intravenous, 0.05 mg/kg, healthy volunteers	Cmax	130 ng/mL
O=C(NCc1cn(Cc2ccc(Cl)cc2)nn1)Nc1ccc(Cl)cc1	L02	cell growth or viability, CCK-8	–	50 µM, 72 h	viability	127%
COc1ccc(NC(=O)Nc2cccc(-c3cn(Cc4cccc(Cl)c4)nn3)c2)cc1	L02	cell growth or viability, CCK-8	–	50 µM, 72 h	viability	123%
CCONC(=O)N1CCC[C@H](C(=O)NCc2nc(-c3ccc(C#N)cc3)cs2)C1	–	–	Caco-2	–	efflux ratio	6.9
COc1ccc(NC(=O)Nc2ccc(-c3cn(Cc4cccc(Cl)c4)nn3)cc2)cc1	L02	cell growth or viability, CCK-8	–	50 µM, 72 h	viability	114%
O=C(COc1ccc(Cl)cc1)NC12CC(c3nnc([C@H]4C[C@@H](OC(F)(F)F)C4)o3)(C1)C2	–	–	human, plasma	oral, 100 mg, multiple doses, once daily, steady state, healthy volunteers	Cmax	5.39 µM
Cc1ccccc1Cn1cc(-c2cccc(NC(=O)Nc3ccc(F)cc3)c2)nn1	L02	cell growth or viability, CCK-8	–	50 µM, 72 h	viability	103%
O=C(Nc1ccc(-c2cn(Cc3ccc(Br)cc3)nn2)cc1)Nc1ccccc1Br	L02	cell growth or viability, CCK-8	–	50 µM, 72 h	viability	104%
